The target in one test is Vasopressin V1a receptor (Homo sapiens, UniProt P37288). The experiment in a line: Displacement of [125I]- HO-LVA from human Vasopressin V1a receptor in membranes of CHO cells. The class given is cell membranes. The procedure, abridged: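 CHO membranes expressing human V1a receptor (0.5–1 μg protein/assay), 50–70 pM [125I]HO-LVA. Incubated 1 h at 30 °C, equilibrium by 30 min. Competitor 1 pM to 10 μM; 1 μM unlabeled ligand defined nonspecific binding. Ki = IC50/(1+[*L]/Kd), nonlinear least-squares; at least three assays in triplicate.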

The next test deals with T1, Oxytocin receptor (Homo sapiens, UniProt P30559).
T1 sequence (P30559 whole entry): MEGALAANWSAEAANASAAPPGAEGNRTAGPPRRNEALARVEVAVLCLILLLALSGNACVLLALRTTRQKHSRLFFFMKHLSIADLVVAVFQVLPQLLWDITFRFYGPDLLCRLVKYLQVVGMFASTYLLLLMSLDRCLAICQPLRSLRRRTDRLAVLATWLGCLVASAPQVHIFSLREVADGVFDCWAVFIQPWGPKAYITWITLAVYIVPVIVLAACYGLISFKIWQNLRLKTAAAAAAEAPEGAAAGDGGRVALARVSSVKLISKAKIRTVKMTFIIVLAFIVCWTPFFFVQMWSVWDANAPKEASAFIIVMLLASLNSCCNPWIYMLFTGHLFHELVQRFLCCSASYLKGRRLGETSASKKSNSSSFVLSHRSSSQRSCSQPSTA
The experiment in a line: The inhibition constant (Ki(nM)) by displacement of [125I]- HO-LVA radiolabeled ligand using membranes of CHO cells of human Oxytocin receptor. In kind it is cell membranes. For orientation: In a radioligand displacement assay an active substance lowers the binding of a labelled ligand.

Test [1] deals with T2, Vasopressin V1b receptor (Homo sapiens, UniProt P47901).
T2 sequence (P47901 whole entry): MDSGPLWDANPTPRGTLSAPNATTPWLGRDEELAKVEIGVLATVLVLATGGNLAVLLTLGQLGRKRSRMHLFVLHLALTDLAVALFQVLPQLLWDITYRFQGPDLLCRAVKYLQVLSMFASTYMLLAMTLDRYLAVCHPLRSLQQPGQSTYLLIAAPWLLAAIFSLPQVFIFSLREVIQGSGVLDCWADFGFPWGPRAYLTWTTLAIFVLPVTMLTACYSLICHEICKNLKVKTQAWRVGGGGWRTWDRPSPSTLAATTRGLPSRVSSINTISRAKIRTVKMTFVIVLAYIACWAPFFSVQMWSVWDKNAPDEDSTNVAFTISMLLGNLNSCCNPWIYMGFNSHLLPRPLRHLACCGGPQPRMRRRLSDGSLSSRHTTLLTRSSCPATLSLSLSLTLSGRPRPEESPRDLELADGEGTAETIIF
The test is described as follows: The inhibition constant (Ki(nM)) by displacement of [125I]- HO-LVA radiolabeled ligand using membranes of CHO cells of human Vasopressin V1b receptor. The class given is cell membranes. The method in brief: (§1)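 Human V1b receptor in CHO cell membranes; competition against 1 nM [125I]HO-LVA. Membranes at 0.5–1 μg protein/assay, 1 h at 30 °C. Competitor spanned 1 pM to 10 μM; nonspecific binding with 1 μM unlabeled ligand. Ki = IC50/(1+[*L]/Kd) by nonlinear least-squares fit, ≥3 assays in triplicate.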

Test [2] concerns the target T3, Vasopressin V2 receptor (Homo sapiens, UniProt P30518). The experiment in a line: The inhibition constant (Ki(nM)) by displacement of [125I]- HO-LVA radiolabeled ligand using membranes of CHO cells of human Vasopressin V2 receptor. The class given is cell membranes.
Test [3] addresses T2, Vasopressin V1b receptor. The test is described as follows: Compound was tested for its ability to displace [125I]- HO-LVA ligand from human Vasopressin V1b receptor in the membranes of CHO cells. The class given is cell membranes. The method in brief:
as §1

The target of test [4] is T3, Vasopressin V2 receptor. The test is described as follows: Compound was tested for its ability to of [125I]- HO-LVA radiolabeled ligand using membranes of CHO cells of human Vasopressin V2 receptor. In kind it is cell-based.

Where a SMILES comes first, the peptide text is derived from it. [ ]: non-standard residue; d: D form. The star is where a group is joined. X1 = O=C(Cc1ccc(O)cc1)*

Chain of Vasopressin V1a receptor (P37288 whole entry): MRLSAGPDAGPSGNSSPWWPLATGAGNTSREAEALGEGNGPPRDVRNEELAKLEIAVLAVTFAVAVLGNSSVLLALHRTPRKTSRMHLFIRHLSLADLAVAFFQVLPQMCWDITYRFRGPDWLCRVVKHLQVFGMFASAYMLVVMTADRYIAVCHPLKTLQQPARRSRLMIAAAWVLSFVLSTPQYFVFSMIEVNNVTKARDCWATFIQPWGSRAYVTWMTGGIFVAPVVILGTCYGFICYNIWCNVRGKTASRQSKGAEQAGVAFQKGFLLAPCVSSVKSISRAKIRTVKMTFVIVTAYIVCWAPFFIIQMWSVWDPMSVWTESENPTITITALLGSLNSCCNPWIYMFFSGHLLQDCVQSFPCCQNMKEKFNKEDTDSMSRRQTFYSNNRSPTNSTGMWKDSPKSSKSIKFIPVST
T3 sequence (P30518 whole entry): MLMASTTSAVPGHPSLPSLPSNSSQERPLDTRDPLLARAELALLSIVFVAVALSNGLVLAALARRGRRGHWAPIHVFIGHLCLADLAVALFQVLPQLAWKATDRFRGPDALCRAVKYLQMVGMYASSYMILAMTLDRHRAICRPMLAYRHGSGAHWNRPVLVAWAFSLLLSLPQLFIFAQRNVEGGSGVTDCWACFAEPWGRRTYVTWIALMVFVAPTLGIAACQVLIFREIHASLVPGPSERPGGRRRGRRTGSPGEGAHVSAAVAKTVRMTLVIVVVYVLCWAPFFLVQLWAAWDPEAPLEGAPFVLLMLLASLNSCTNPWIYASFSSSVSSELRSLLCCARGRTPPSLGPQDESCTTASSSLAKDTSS

On Vasopressin V1a receptor, `COc1ccc(C[C@@H](NC(=O)CCc2ccc(O)cc2)C(=O)N[C@@H](Cc2ccccc2)C(=O)N[C@@H](CCC(N)=O)C(=O)N[C@@H](CC(N)=O)C(=O)N[C@@H](CCCNC(=N)N)C(=O)N2CCC[C@H]2C(=O)N[C@@H](CCCCNC(=O)c2ccc3c(c2)C2(OC3=O)c3ccc(N(C)C)cc3Oc3cc(N(C)C)ccc32)C(N)=O)cc1` displayed a Ki of 0.17 nM.
Turning to `COc1ccc(C[C@@H](NC(=O)CCc2ccc(O)cc2)C(=O)N[C@@H](Cc2ccccc2)C(=O)N[C@@H](CCC(N)=O)C(=O)N[C@@H](CC(N)=O)C(=O)N[C@@H](CCCCNC(=O)c2ccc3c(c2)C(=O)OC32c3ccc(O)cc3Oc3cc(O)ccc32)C(=O)N2CCC[C@H]2C(=O)N[C@@H](CCCNC(=N)N)C(N)=O)cc1`, on Vasopressin V1a receptor, the affinity, expressed as Ki, was 5.6 nM.
As to `COc1ccc(C[C@@H](NC(=O)CCc2ccc(O)cc2)C(=O)N[C@@H](Cc2ccccc2)C(=O)N[C@@H](CCC(N)=O)C(=O)N[C@@H](CC(N)=O)C(=O)N[C@@H](CCCNC(=N)N)C(=O)N2CCC[C@H]2C(=O)N[C@@H](CCCCNC(=O)c2ccc3c(c2)C(=O)OC32c3ccc(N(C)C)cc3Oc3cc(N(C)C)ccc32)C(N)=O)cc1`, the Ki came out at 1.2 nM at Oxytocin receptor, 27 nM on Vasopressin V1b receptor [1], 7500 nM at Vasopressin V2 receptor [2] and 0.07 nM on Vasopressin V1a receptor.
For the molecule `COc1ccc(C[C@@H](NC(=O)Cc2ccc(O)cc2)C(=O)N[C@@H](Cc2ccccc2)C(=O)N[C@@H](CCC(N)=O)C(=O)N[C@@H](CC(N)=O)C(=O)N[C@@H](CCCN=C(N)N)C(=O)N2CCC[C@H]2C(=O)N[C@@H](CCCN=C(N)N)C(N)=O)cc1` (X1-[dY](Me)FQNRPR-NH2), the Ki on Oxytocin receptor turned out to be 2.7 nM; on Vasopressin V1b receptor [3] it was 5.9 nM; on Vasopressin V1a receptor, 0.08 nM; at Vasopressin V2 receptor [4], 137 nM.
Regarding `CCN(CC)c1ccc2c(-c3ccccc3C(=O)N[C@H](Cc3ccc(OC)cc3)C(=O)N[C@@H](Cc3ccccc3)C(=O)N[C@@H](CCC(N)=O)C(=O)N[C@@H](CC(N)=O)C(=O)N[C@@H](CCCNC(=N)N)C(=O)N3CCC[C@H]3C(=O)N[C@@H](CCCNC(=N)N)C(=O)N[C@@H](Cc3ccc(O)cc3)C(N)=O)c3ccc(=[N+](CC)CC)cc-3oc2c1`, the Ki on Vasopressin V1a receptor (cho) was > 500 nM.
Consider `COc1ccc(C[C@@H](NC(=O)Cc2ccccc2)C(=O)N[C@@H](Cc2ccccc2)C(=O)N[C@@H](CCC(N)=O)C(=O)N[C@@H](CC(N)=O)C(=O)N[C@@H](CCCN=C(N)N)C(=O)N2CCC[C@H]2C(=O)N[C@@H](CCCN=C(N)N)C(N)=O)cc1`, for which the Ki on Oxytocin receptor (cho) turned out to be 1.1 nM; on Vasopressin V1b receptor [1] (cho), 9.4 nM; on Vasopressin V2 receptor [2] (cho), 282 nM; on Vasopressin V1a receptor (cho), 0.8 nM.
As to `COc1ccc(C[C@@H](NC(=O)CCc2ccc(O)cc2)C(=O)N[C@@H](Cc2ccccc2)C(=O)N[C@@H](CCC(N)=O)C(=O)N[C@@H](CC(N)=O)C(=O)N[C@@H](CCCCNC(=O)c2ccc3c(c2)C2(OC3=O)c3ccc(N(C)C)cc3Oc3cc(N(C)C)ccc32)C(=O)N2CCC[C@H]2C(=O)N[C@@H](CCCNC(=N)N)C(N)=O)cc1`, affinity on Vasopressin V1a receptor was put at a Ki of 3.3 nM.
For `COc1ccc(C[C@@H](NC(=O)CCc2ccc(O)cc2)C(=O)N[C@@H](Cc2ccccc2)C(=O)N[C@@H](CCC(N)=O)C(=O)N[C@@H](CC(N)=O)C(=O)N[C@@H](CCCNC(=N)N)C(=O)N2CCC[C@H]2C(=O)N[C@@H](CCCCNC(=O)c2ccc3c(c2)C(=O)OC32c3ccc(O)cc3Oc3cc(O)ccc32)C(N)=O)cc1`, the inhibition constant (Ki) turned out to be 1.6 nM at Oxytocin receptor, 142 nM at Vasopressin V1b receptor [1], 9200 nM at Vasopressin V2 receptor [2] and 0.17 nM at Vasopressin V1a receptor.
Take `COc1ccc(C[C@@H](NC(=O)CCc2ccc(O)cc2)C(=O)N[C@@H](Cc2ccccc2)C(=O)N[C@@H](CCC(N)=O)C(=O)N[C@@H](CC(N)=O)C(=O)N[C@@H](CCCCNC(=O)c2ccc3c(c2)C(=O)OC32c3ccc(N(C)C)cc3Oc3cc(N(C)C)ccc32)C(=O)N2CCC[C@H]2C(=O)N[C@@H](CCCNC(=N)N)C(N)=O)cc1`: the Ki at Vasopressin V1a receptor was found to be 1.3 nM.
Still for that read-out and setting: the result for `COc1ccc(C[C@@H](NC(=O)CCc2ccc(O)cc2)C(=O)N[C@@H](Cc2ccccc2)C(=O)N[C@@H](CCC(N)=O)C(=O)N[C@@H](CC(N)=O)C(=O)N[C@@H](CCCNC(=N)N)C(=O)N2CCC[C@H]2C(=O)N[C@@H](CCCCNC(=O)c2ccc3c(c2)C2(OC3=O)c3ccc(O)cc3Oc3cc(O)ccc32)C(N)=O)cc1` reads 0.23 nM.

As usually defined, the Ki is a dissociation constant, usually derived from enzyme kinetics or from competition with a known ligand.

(Values after ChEMBL document CHEMBL1132193, “Fluorescent pseudo-peptide linear vasopressin antagonists: design, synthesis, and applications” (J Med Chem, 1999).)
